For assay [1], the system named is HT-29. Description: Cytotoxicity against human HT-29 cells assessed as reduction in cell viability incubated for 72 hrs by MTT assay. Type of assay: functional, cell-based. Particulars: HT-29, 72 h. The method in brief: (§1)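 Cells seeded overnight at 3.0×10^3 (A549), 5.0×10^3 (HT29) or 4.0×10^3 (MCF-7, MDA-MB-231) per well, then exposed to compound for 72 h. Medium replaced, MTT 0.5 mg/mL added for 4 h at 37 °C, cells lysed in DMSO, absorbance read at 570 nm. IC50 as mean ± SD, n = 3. Final DMSO below 1.0%.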
In general terms: Formazan colour is commonly taken as a measure of viable cells.

Assay [2] relates to MCF7. Description: Cytotoxicity against human MCF7 cells assessed as reduction in cell viability incubated for 24 hrs by MTT assay. Format: functional, cell-based. Particulars: MCF7, 24 h. The method in brief: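 MCF-7 cells seeded at 8.0×10^3 per well and treated with compound for 24 h. MTT 0.5 mg/mL added for 4 h at 37 °C after medium exchange, then DMSO lysis and absorbance at 570 nm. IC50 as mean ± SD, n = 3.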

Assay [3] is described as follows: Binding affinity to synthetic 5'-FAM-CCCTACGTATATGAAAATATACGTAGGG-BHQ1-3' dsDNA assessed as melting temperature at 2.5 uM by SYBR green I dye dependent differential scanning fluorimetry based thermal denaturation method (reference value: 70.7 +/- 0.0 degC).
Assay [4] can be described thus: Inhibition of HIF1 (unknown origin) expressed in HEK293 cells assessed as reduction in hypoxia-induced HIF1 activation pre-incubated for 1 hrs before hypoxia exposure for 24 hrs by luciferase reporter gene assay. To be noted: Homo sapiens. Type of assay: cell-based. The method in brief:
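HEK293 cells stably carrying HRE reporter plasmid p2.1, seeded at 8.0×10^4 per well and grown 24 h in normoxia. Medium changed to fresh medium with 0.25% DMSO and a range of compound concentrations for 1 h, then 24 h at 1% O2 or normoxia. Luciferase activity normalised to protein content. IC50 as mean ± SD, n = 3.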
For orientation: A reporter such as luciferase makes a cellular process visible.

Assay [5] has as its system MDA-MB-231. In words: Cytotoxicity against human MDA-MB-231 cells assessed as reduction in cell viability incubated for 72 hrs by MTT assay. Format: functional, cell-based. To be noted: MDA-MB-231, 72 h. The method in brief: as §1
Assay [6] in a line: Inhibition of HIF1 (unknown origin) expressed in HEK293 cells assessed as reduction in hypoxia-induced HIF1 activation by luciferase reporter gene assay. Particulars: Homo sapiens. Type of assay: cell-based. The method in brief: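 HEK293 clone stably carrying the p2.1 HRE-luciferase reporter, seeded at 8.0×10^4 cells/well and grown 24 h under normoxia. Cells were given fresh medium containing 0.25% DMSO and a range of compound concentrations for 1 h, then held under hypoxia (1% O2) or normoxia for 24 h. Luciferase activity was measured with a kit and normalised to protein content. IC50 reported as mean ± SD, n = 3.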

Assay [7] has as its system MCF7. In words: Cytotoxicity against human MCF7 cells assessed as reduction in cell viability. Format: functional, cell-based. The method in brief: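 MTT viability assay. For the 72 h format, cells were plated overnight at 4.0×10^3 cells/well and then exposed to compounds for 72 h. For the 24 h screening format, cells were plated at 8.0×10^3 cells/well and exposed for 24 h. Medium was then refreshed, MTT was added at 0.5 mg/mL for 4 h at 37 °C, and cells were lysed in DMSO. Absorbance was read at 570 nm. IC50 reported as mean ± SD, n = 3.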

Assay [8] has as its system MCF7. Description: Inhibition of hypoxia-induced HIF1 mRNA expression in human MCF7 cells incubated for 16 hrs by RT-PCR analysis. Type of assay: functional, cell-based.
Assay [9] deals with MCF7. In words: Cytotoxicity against human MCF7 cells assessed as reduction in cell viability incubated for 72 hrs by MTT assay. Format: functional, cell-based. To be noted: MCF7, 72 h. The procedure, abridged: as §1
Assay [10] is described as follows: Retardation factor of the compound.
Assay [11] in a line: Binding affinity to synthetic d(ACGTAGAACGT) dsDNA assessed as melting temperature at 2.5 uM by SYBR green I dye dependent differential scanning fluorimetry based thermal denaturation method (reference value: 44.2 +/- 1.0 degC). In general terms: DSF heats the sample and reads unfolding from a dye or from intrinsic fluorescence.
For assay [12], the system named is A549. Description: Cytotoxicity against human A549 cells assessed as reduction in cell viability incubated for 72 hrs by MTT assay. Format: functional, cell-based. To be noted: A549, 72 h. The method in brief: as §1

We go through 2 compounds from ChEMBL document CHEMBL4342497, “Design, Synthesis, and Conformation-Activity Study of Unnatural Bridged Bicyclic Depsipeptides as Highly Potent Hypoxia Inducible Factor-1 Inhibitors and Antitumor Agents” (J Med Chem, 2020).

A word on the IC50: it is the midpoint of a concentration-inhibition curve. The Tm is the temperature at which the thermal transition is half complete.

Calls of active or inactive are those of the source. The rule behind the calls is not given here.

For `CSC1SC[C@H]2C(=O)N(C)[C@@H](C(C)C)C(=O)OC[C@@H](NC(=O)c3cnc4ccccc4n3)C(=O)N[C@@H](C)C(=O)N(C)[C@@H]1C(=O)N(C)[C@@H](C(C)C)C(=O)OC[C@@H](NC(=O)c1cnc3ccccc3n1)C(=O)N[C@@H](C)C(=O)N2C` (stereo partly drawn), the IC50 amounted to 3.5 nM in assay [1]; 5.5 nM in assay [2]; 0.35 nM in [4]; 2.3 nM in assay [5]; 0.35 nM in assay [6]; 5.5 nM in assay [7]. In addition, the values for the IC50 in [9] and in assay [12] were 2 nM and 4.7 nM, respectively. The Tm in [3] was found to be 81.6 °C; in assay [11], 55.8 °C. In addition, the inhibition entry in [8] was “inactive”. Also, the Rm in assay [10] was 0.28.
Turning to `CC(C)[C@H]1C(=O)OC[C@@H](NC(=O)c2cnc3ccccc3n2)C(=O)N[C@@H](C)C(=O)N(C)[C@H]2CSSC[C@@H](C(=O)N1C)N(C)C(=O)[C@H](C)NC(=O)[C@H](NC(=O)c1cnc3ccccc3n1)COC(=O)[C@H](C(C)C)N(C)C2=O` [TRIOSTIN], the IC50 stood at 340 nM in assay [1]; 2000 nM in assay [2]; 26.9 nM in [4]; 178 nM in [5]; 26.9 nM in [6]; 4100 nM in assay [7]. In addition, the IC50 was 212 nM in assay [9] and 322 nM in assay [12]. Besides, the Tm came to 78 °C in [3] and 47.2 °C in assay [11]. Also, in [10], the Rm turned out to be 0.15.
